Measurements pooled from the literature.
Each line is one published result; the experiments were not run side by side.

| SMILES | test system | conditions | concentration |
| --- | --- | --- | --- |
| Cc1noc(C)c1Cn1cc(N2C(=O)CN(Cc3cccc(O)c3)C2=O)cn1 | male Sprague-Dawley rat, plasma | oral, 10 mg/kg, 1 h | 8.29 ng/mL |
| CCc1cc(-c2noc(-c3cc(OC)nc(C4CCCC4)c3)n2)cc(C)c1OC[C@@H](O)CO | Wistar rat, plasma | oral, 0.3 mg/kg, 24 h, single dose | 5 ng/mL |
| Cc1noc(C)c1Cn1cc(N2C(=O)N(Cc3cccc(O)c3)C(C)(C)C2=O)cn1 | male Sprague-Dawley rat, plasma | oral, 100 mg/kg, 2 h, single dose | 3.8 ng/mL |
| CCCOc1ccc(OC)c(F)c1C(=O)c1ccc(C(=O)N[C@@H]2CNC[C@H]2NC(=O)c2ccc3[nH]ncc3c2)cc1 | rat, plasma | intravenous, 559 µg, 10 min, single dose | 470 ng/mL |
| Cc1ccc(-c2cc(C(F)(F)F)nn2-c2ccc(S(N)(=O)=O)cc2)cc1 | male Sprague-Dawley rat, plasma | oral, 20 mg/kg, 8 h | 910 nM |
| COc1nc(-c2cc(C)c(N[C@@H](C)c3cc(F)cc(F)c3)nn2)ccc1-n1cnc(C)c1 | male Sprague-Dawley rat, CSF | oral, 25 mg/kg, 4 h, multiple doses, once daily | 76.6 ng/mL |
| COc1ccc2c(=O)n(C)c(-c3ccccc3)nc2c1 | male Sprague-Dawley rat, brain | oral, 30 mg/kg, 30 min, single dose | 20.4 ng/g |
| CCOC(=O)[C@@]12C[C@@H]1[C@@H](n1ccc3c(NC)nc(C#Cc4ccc(Cl)s4)nc31)[C@H](O)[C@@H]2O | male Sprague-Dawley rat, plasma | oral, 3 mg/kg, 30 min | 48.4 ng/mL |
| COc1cccc(-c2n[nH]c(SCc3ccccn3)n2)c1OC | male Sprague-Dawley rat, plasma | oral, 30 mg/kg, 2 h, single dose | 9750 ng/mL |
